Published values pooled from the literature.
pEC50, pIC50: −log10 of the molar value.

Nc1ncnc2c([C@@H]3N[C@H](CO)[C@@H](O)[C@H]3O)c[nH]c12
inhibition (human respiratory syncytial virus; viral replication, inhibitor; MA104; 0.9 µM): 0%

Nc1ccn(C[C@@H](CO)OCP(=O)(O)O)c(=O)n1
pIC50 (Human betaherpesvirus 5; viral replication): 6.55

O=c1[nH]c2c(-c3ccccc3)csc2c(=O)n1O
inhibition (Human betaherpesvirus 5; viral replication, inhibitor; 10 µM, 7 days): 5.3%

O=C(Cn1ccnc1[N+](=O)[O-])NCc1ccccc1
IC50 (Trypanosoma cruzi; parasite growth; rat Myoblast, TULAHUEN; intracellular, amastigote): 0.352 µg/mL

COc1cccc(-c2nc(C(=O)NCc3ccc(C)cc3)c(O)c3ncccc23)c1
pEC50 (Human betaherpesvirus 5; viral replication, inhibitor; HFF): 4.62

O=S(=O)(c1ccc(-c2ccc3ncnc(Nc4ccc(OCc5ccccc5)c(Cl)c4)c3c2)cc1)N1CCOCC1
inhibition (Trypanosoma cruzi; parasite growth, absorbance; NIH3T3, TULAHUEN; 10 µM, intracellular, amastigote): 9%

Cc1ccc(CNC(=O)c2nc(Cl)c3cccnc3c2O)cc1
pEC50 (Human betaherpesvirus 5; viral replication, inhibitor; HFF): 4.68

O=C1c2ccccc2C(c2ccccc2)C(=O)N1OCc1ccccc1 (stereo not shown)
inhibition (Human betaherpesvirus 5; viral replication, inhibitor; 10 µM, 7 days): 12%

Cc1ccc(CNC(=O)c2nc(-c3ccccc3)c3cccnc3c2O)cc1
pEC50 (Human betaherpesvirus 5; viral replication, inhibitor; HFF): 4.51

Cc1sc2[nH]c(=O)n(O)c(=O)c2c1C
inhibition (Human betaherpesvirus 5; viral replication, inhibitor; 10 µM, 7 days): -5.1%
